Screens deposited in PubChem BioAssay by Broad Institute.
PvdQ acylase – P. aeruginosa PvdQ acylase inhibitors, primary screen, biochemical, fluorescence, plate reader and imaging, single point; inhibition, % at 10 µM; purified PvdQ acylase; PvdQ acylase [Pseudomonas aeruginosa LESB58]; 340,000 tested, 0.063% active; in the data active means inhibition above about 30%, passing the limit was not always enough; inconclusive means no clear call, values can overlap the other calls
CDK5 p35 inh – inhibitors of human CDK5/p35 kinase, primary screen, biochemical, single concentration; Recombinant CDK5/p35, ADP-Glo luminescence, 60 min; inhibition, % at 10 µM; 330,000 tested, 0.01% active; AID 488839, 2010;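 active means highest replicate inhibition of at least 50% and at least 75% of replicates reaching 50%; inconclusive means only one of the two criteria met; inactive means both criteria failed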
Target sequence (Q00535 whole entry, looked up): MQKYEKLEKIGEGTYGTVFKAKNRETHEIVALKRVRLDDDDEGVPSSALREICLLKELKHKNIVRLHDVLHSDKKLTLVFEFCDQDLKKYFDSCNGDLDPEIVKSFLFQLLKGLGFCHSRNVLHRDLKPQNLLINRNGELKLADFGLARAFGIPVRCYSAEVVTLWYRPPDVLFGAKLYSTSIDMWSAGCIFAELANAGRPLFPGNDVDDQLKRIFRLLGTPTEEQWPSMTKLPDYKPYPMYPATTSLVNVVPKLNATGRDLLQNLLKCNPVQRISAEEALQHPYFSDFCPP
Target sequence (Q15078 whole entry, looked up): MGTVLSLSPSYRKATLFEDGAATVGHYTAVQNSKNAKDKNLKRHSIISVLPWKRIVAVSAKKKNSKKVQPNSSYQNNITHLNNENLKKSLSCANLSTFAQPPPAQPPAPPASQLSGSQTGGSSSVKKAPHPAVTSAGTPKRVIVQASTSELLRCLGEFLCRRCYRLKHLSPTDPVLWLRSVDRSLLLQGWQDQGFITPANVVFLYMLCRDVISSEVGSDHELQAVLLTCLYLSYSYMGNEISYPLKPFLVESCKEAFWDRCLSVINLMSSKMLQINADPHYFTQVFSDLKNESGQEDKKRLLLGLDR
CAL PDZ FP-1 – untagged CAL PDZ binding inhibitors, primary screen, biochemical, fluorescence polarization, HTS | Golgi-associated PDZ and coiled-coil motif-containing protein (Homo sapiens), Q9HD26 | purified CAL PDZ, TMR-peptide fluorescence polarization, 1 h | inhibition, % at 24.9 µM | 300,000 tested, 0.92% active | AID 602252, 2012;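 active means mean inhibition of at least 30% with at least half of replicates also reaching 30%; inconclusive means no clear call, values can overlap the other calls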
CAL PDZ FP-2 – CAL PDZ peptide-binding inhibitors, primary screen, biochemical, fluorescence polarization, Cer-tagged CAL PDZ, HTS | Golgi-associated PDZ and coiled-coil motif-containing protein (Homo sapiens), Q9HD26 | purified CAL PDZ, TMR-peptide fluorescence polarization, 1 h | 330,000 tested, 0.02% active | AID 504414, 2011 | inhibition, % at 20 µM;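 active means highest replicate inhibition of at least 40%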
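System: tagged CAL PDZ domain. Schedule: 1 h room-temperature incubation prior to read. Signal: fluorescence polarization (mP). Measure: percent inhibition from loss of millipolarization.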
Glyco luc inh – increase of ERlucT glycosylation luciferase signal, primary screen, N-linked glycosylation inhibitor project, D54 ERlucT cells, luminescence, set 2; D54 ERlucT glycosylation luciferase reporter, 24 h; percent of 100 nM tunicamycin response; reporter increase, % at 12.5 µM; 360,000 tested, 0.23% active; AID 588692, 2011;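 active means mean luciferase reporter signal, scaled so untreated is 0 and the glycosylation-blocking control 100, at or above a set limit in every replicate; inconclusive means mean reaches the limit but not every replicate does; inactive means mean below the limit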;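 further: luciferase carries N-glycosylation sites so blocking glycosylation raises the light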
Vif inh – HIV Vif self-association inhibitors, primary screen, imaging, HEK293T, single point; HEK293T cells, Vif self-association by quenched fluorescence, 24 h; inhibition, % at 7.49 µM; 340,000 tested, 0.35% active; in the data active means inhibition above about 50%, passing the limit was not always enough; inconclusive means no clear call, values can overlap the other calls; inactive means below about 31%
Numbers stand for hits; . = inactive; ? = inconclusive; / = not tested or not shown. Compounds with a hit are over-represented: about 1.4% of the library has one in this group of screens.

SMILES | PvdQ acylase | CDK5 p35 inh | CAL PDZ FP-1 | CAL PDZ FP-2 | Glyco luc inh | Vif inh
O=C1CCCN1CC(O)CS(=O)(=O)Cc1ccccc1Cl (stereo unspecified) | . | . | . | . | . | .
CCOc1ccc(S(=O)(=O)N2CN3CCN(C3)C2)cc1 | . | . | 63 | . | . | .
CC(C)(C)c1ccc(C(=O)NCCC(=O)NNC(=O)COc2ccc(F)cc2)cc1 | . | . | 33.0 | . | . | /
CC(=O)Oc1ccc(Cl)cc1CN(C(C)=O)C1CCCCC1 | . | . | / | . | . | .
CCC(C)NC(=O)Cc1c(C)c2cc3c(cc2oc1=O)OC(C)(C)CC3 (stereo unspecified) | . | . | . | . | . | .
Cc1cc(C)nc(S/C=C/C(=O)c2ccccc2F)n1 | . | . | 80 | . | . | .
Clc1ccc(OCCCc2nc(-c3ccncc3)no2)c(Cl)c1 | . | . | 33 | / | . | .
Cc1[nH]c(C)c(C(=O)/C=C/c2ccc([N+](=O)[O-])cc2)c1C | . | . | . | . | 42.1 | .
O=C(COC(=O)Cc1ccc(Cl)cc1)NCc1ccc2c(c1)OCO2 | . | . | . | . | . | .
c1ccc(-c2cc(-c3nnc4n3N=C(c3ccc5ccccc5c3)CS4)[nH]n2)cc1 | . | . | / | . | 45.8 | /
CN(Cc1cccc(F)c1)C(=O)c1ccc2c(=O)n3c(nc2c1)CCC3 | . | . | 65 | . | . | .
FC(F)(F)c1nnc2c(Sc3ccc(Cl)cc3)nc3ccccc3n12 | . | . | . | . | 30.5 | .
CCOc1ccc(OCc2ccc(C(=O)N3CCCC(C)C3)cc2)cc1 (stereo unspecified) | . | . | . | . | . | .
O=C(C1CCN(S(=O)(=O)c2ccc(F)cc2)CC1)N1CCCC(C(F)(F)F)C1 (stereo unspecified) | . | . | / | . | . | .
CCCn1c(N)c(N(CCOC)C(=O)c2cccc(S(=O)(=O)N3CCCc4ccccc43)c2)c(=O)[nH]c1=O | . | . | . | . | . | /
Cc1[nH]c2ccc(C(=O)N3CCN(Cc4ccccc4)CC3)cc2c1C | . | . | . | . | . | .
COc1ccc(C=NNc2ccc([N+](=O)[O-])cn2)cc1 | . | . | . | . | . | .
CCCn1c(=O)c(C(=O)Nc2ncccc2O)c(O)c2ccccc21 | . | . | . | . | . | 58
COCCOC(=O)C1=C(C)NC(C)=C(C(=O)OC(C)C)C1c1cccc([N+](=O)[O-])c1 (stereo unspecified) | . | . | . | . | . | .
CC(C)(CNc1ccc(C(F)(F)F)cc1[N+](=O)[O-])N1CCOCC1 | . | . | . | . | . | .
COc1ccccc1NS(=O)(=O)c1ccc(C)c(C(=O)NCC2(N(C)C)CCCCC2)c1 | . | . | . | . | . | .
O=C(CN1CCN(Cc2ccccc2)CC1)N=Nc1c(O)[nH]c2ccccc12 | . | . | . | . | . | .
CC1NC(=O)c2cccnc2-n2c1nc1ccccc1c2=O (stereo unspecified) | / | / | / | / | . | .
C[C@]12c3[nH]c4cc(-c5ccco5)ccc4c3CCN1C(=O)[C@@H](CC(=O)NCCC1=CCCCC1)C[C@@H]2C(=O)N1CCCCC1 | . | . | 48 | . | . | .
N=c1c(S(=O)(=O)c2ccc(Br)cc2)cc2c(=O)n3ccccc3nc2n1Cc1ccccc1 | . | . | . | . | . | .
Cc1cccc2c(=O)cc(C)n(Cc3ccccc3)c12 | 35.2 | . | . | . | . | .
Cc1cc(F)ccc1NC(=O)c1cc(S(=O)(=O)N2CCCC2)cn1C | . | . | 69 | . | . | .
O=C(C=Cc1ccccn1)c1ccccc1 | . | . | . | . | . | 70.0
O=C(N/N=C/c1c(-c2ccccc2)[nH]c2ccccc12)c1cccnc1 | . | . | / | . | ? | .
OCCC1CN(Cc2ccc3nonc3c2)CCN1Cc1ccsc1 (stereo unspecified) | . | . | . | . | . | .
